# DNA FID counter – counter-screen for HCV NS3 helicase inhibitors: DNA intercalator displacement | inhibition, % at 7.9 µM | actives 0.17% (n = 290,000) | DNA fluorescent intercalator displacement, fluorescence | AID 1845; in the data active = inhibition above about 37%;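 note: higher means more ethidium bromide displaced from hairpin DNA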
# NS3 helicase inh – inhibitors of Hepatitis C virus NS3 helicase. inhibition, % at 10.9 µM. AID 1800. actives 0.56% (n = 290,000). NS3 helicase DNA unwinding, Cy5 molecular beacon fluorescence;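 active = inhibition above the mean of all tested compounds plus 3 SD, set per campaign, cut at about 35% in these data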
#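 assay system = NS3 helicase fragment of HCV | buffer or medium = MOPS pH 6.5, MgCl2, DTT, Tween20, BSA | timing = 60 min unwinding reaction at 25 °C after ATP addition | signal = Cy5 beacon fluorescence read at start and 1 h | read-out basis = % inhibition of unwinding | control set = low DMSO, high thioflavine S at 110 µM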
# VIM-2 inhibitor – blocks Pseudomonas aeruginosa VIM-2 metallo-beta-lactamase; purified VIM-2, nitrocefin hydrolysis, epi-absorbance fluorescence; inhibition, % at 5.6 µM; actives 0.89% (n = 290,000); AID 1527;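 active = inhibition above the mean of all tested compounds plus 3 SD, cutoff set per screening run, cut at about 7.5% in these data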;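 note: red hydrolysis product quenches plate fluorescence so inhibitors raise well fluorescence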
# UBC9 SUMO inh – SUMOylation inhibition. inhibition, % at 35 µM. AID 2006. P63279. HTRF SUMOylation assay, SAE1/SAE2 + UBC9, in vitro. actives 0.36% (n = 290,000); in the data active = inhibition above about 50%, passing the limit was not always enough
# Target sequence (P63279 whole entry, looked up): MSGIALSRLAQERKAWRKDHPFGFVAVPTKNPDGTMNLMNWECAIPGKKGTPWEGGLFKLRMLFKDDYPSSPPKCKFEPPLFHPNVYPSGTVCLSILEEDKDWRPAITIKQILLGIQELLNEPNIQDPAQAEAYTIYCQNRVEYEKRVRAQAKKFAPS
# IMP-1 inhibitor – inhibitors of Pseudomonas aeruginosa IMP-1 metallo-beta-lactamase; purified IMP-1, nitrocefin hydrolysis, epi-absorbance fluorescence; inhibition, % at 5.6 µM; actives 0.45% (n = 290,000);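 active = inhibition above the mean plus 3 SD of all compounds in the same screening run, cut at about 4.5% in these data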
#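 System: purified IMP-1; amount: IMP-1 0.2 nM before substrate addition; compound: single dose, 5.6 µM; times: 25 °C, 15 min preincubation, 25 min reaction; signal: Epi-absorbance via hydrolysed-nitrocefin quenching of white-plate fluorescence, 480/530 nm, EDTA stop; benchmarks: DMSO with and without IMP-1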
# Numbers stand for hits; - = inactive; . = no result given. Shown are actives, neighbours in structure and some others; about 2.1% of the full set was active somewhere.
SMILES,DNA FID counter,NS3 helicase inh,VIM-2 inhibitor,UBC9 SUMO inh,IMP-1 inhibitor
COCCCNC(=O)c1c(NC(=O)c2ccco2)n(Cc2ccccc2)c2nc3ccccc3nc12,-,-,-,98,-
CN1C(=O)/C(=C/c2ccc(Cl)s2)C(=O)NC1=S,-,-,-,-,9.7
CC(c1ccccc1)n1cncc1C(=O)O (stereo unspecified),-,-,-,-,-
Nc1ccnn1C1CCNCC1,-,-,-,-,25
CCCCNC(=O)c1c(N)n(CCCOC)c2nc3ccccc3nc12,-,-,-,99,-
COc1ccccc1N1CCN(Cc2cccc(Br)c2)CC1,-,-,-,-,-
COc1c2c(cc3c1OCO3)CC[N+](C)=C2,-,-,-,-,-
CC(=O)c1ccc2c(c1)C1C(Cl)C(Sc3ccccc3[N+](=O)[O-])CC1C(c1ccccc1)N2 (stereo unspecified),-,-,-,-,5.7
CN1CCN(c2ccc([N+](=O)[O-])c3no[n+]([O-])c23)CC1,-,-,-,55,-
Cc1cccc(OP(N)(=O)Oc2cccc(C)c2)c1,-,-,-,-,-
Cc1cc(OCC(=O)N2CCC(C(N)=O)CC2)c2c3c(c(=O)oc2c1)CCCC3,-,-,8.6,-,-
O=C(NC1CN2CCC1CC2)c1cc(Cl)c([N+](=O)[O-])c2nc[nH]c12 (stereo unspecified),-,-,10,-,-
O=[N+]([O-])[N-][n+]1cnn(Cc2ccc(Cl)cc2)c1,-,-,-,-,-
O=C(Cn1cc(C=C2C(=O)NC(=O)NC2=O)c2ccccc21)NCC1CCCO1 (stereo unspecified),-,-,-,-,-
COCCNC(=O)c1c(NC(=O)c2ccc(Br)o2)n(Cc2ccccc2)c2nc3ccccc3nc12,-,-,-,99,-
CCOC(=O)c1ccc(NC(=O)c2c(O)[nH]c(=O)[nH]c2=O)cc1,-,-,59,-,78
C[C@]12CCC3=C4CCC(=O)C=C4CC[C@H]3C1CC[C@@H]2O (stereo partly specified),-,-,-,-,-
Cc1cccc(C)c1NC1=NCCCCS1,-,-,-,-,-
Cc1cc(OC(C)C(=O)NCC(O)c2ccccc2)c2c3c(c(=O)oc2c1)CCC3 (stereo unspecified),-,-,-,-,-
COC1CCCCC1NCCc1ccccc1 (stereo unspecified),-,-,-,-,-
NP(=O)(Oc1ccc(Cl)cc1)Oc1ccc(Cl)cc1,-,-,-,-,7.7
O=c1[nH]c(=S)n(-c2ccc(Cl)cc2)c(O)c1/C=N/N1CCOCC1,-,-,-,-,-
CCOC(=O)c1c(NS(=O)(=O)c2ccccc2)n(CCCOC)c2nc3ccccc3nc12,-,-,-,100,-
CN1CCN(c2cccc3c2C(=O)c2ccccc2C3=O)CC1,60,-,-,-,-
CCOC(=O)c1c(C)n(Cc2ccco2)c2ccc(OC)cc12,-,-,-,-,-
SMILES,DNA FID counter,NS3 helicase inh,VIM-2 inhibitor,UBC9 SUMO inh,IMP-1 inhibitor
CCCCCSc1cc(OC)c(CCN)cc1OC,39,-,-,-,-
O=c1[nH]c(=S)n(-c2ccccc2)c(O)c1/C=N/N1CCOCC1,-,-,-,-,-
C[N+]12CCC(CC1)C(C(O)(c1ccccc1)c1cccs1)C2 (stereo unspecified),-,-,-,-,12
CCCC(C)n1[nH]c(=O)c2c1NC(=O)CSC2c1ccccc1 (stereo unspecified),-,-,-,-,-
O=P(O)(O)Cc1c(Cl)cccc1Cl,-,-,12,-,-
C=CCn1c(O)c(C(C)=NC2CCN(Cc3ccccc3)CC2)c(=O)[nH]c1=O,-,-,8.7,-,-
Cc1cc(OCC(=O)N2C[C@H]3C[C@@H](C2)c2cccc(=O)n2C3)c2c(C)cc(=O)oc2c1,-,-,-,-,-
Cc1cc(OCC(=O)O)c2c3c(c(=O)oc2c1)CCCC3,-,-,-,-,-
O=C(c1cn(Cc2ccccc2F)c2ncccc12)C(F)(F)F,-,-,-,-,-
CC1(C)OC(c2ccccc2)=C/C(=C/C=C2C(=O)NC(=O)NC2=O)O1,-,-,-,-,4.6
COCCCn1c(N)c(C(=O)OCCOC)c2nc3ccccc3nc21,-,-,-,-,-
CCn1nc(-c2ccccc2)nc2c(=O)n(C)c(=O)nc1-2,-,-,-,104,-
CC(C)c1ccccc1OCC(=O)N1CCCN(C)CC1,-,-,-,-,-
CCOc1ccccc1C1SCC(=O)Nc2c1c(=O)[nH]n2C(CC)CC (stereo unspecified),-,-,11,-,-
Cc1ccc(OCC(=O)N2CCN(C3CCC(c4ccccc4)CC3)CC2)cc1 (stereo unspecified),-,-,-,-,-
Cc1c(C=C2C(=O)N(C)C(=S)N(C)C2=O)c2ccccc2n1CC(=O)NCC1CCCO1 (stereo unspecified),-,-,-,-,19
CCOP(=O)(OCC)C(O)c1cccnc1 (stereo unspecified),-,-,-,-,-
CCN1CCN(C(=O)COc2ccc3c(c2)C(=O)CC2(CCN(C(C)=O)CC2)O3)CC1,-,-,-,-,-
Cc1ccsc1/C=C1\C(=O)NC(=S)N(C)C1=O,-,-,-,-,-
C=C(C=O)C[C@@H]1C[C@H](O)C2OC3C[C@]4(C)OC5/C=C\CC6OC7C(CC=CCC6OC5CCCC4OC3CC2O1)OC1CC2OC3CC(=O)OC3C[C@@H](C)C[C@@]2(C)OC1C[C@@H]7C (stereo partly specified),.,.,.,-,.
CCCCCn1c(NC(=O)c2ccco2)c(C(=O)OCC)c2nc3ccccc3nc21,-,-,-,101,-
COc1ccc2nc3oc(C(=O)N4CCC5(CC4)OCCO5)cc3cc2c1,-,-,-,-,-
CCOC(=O)c1c(N)n(CCCOC(=O)c2ccco2)c2nc3ccccc3nc12,-,-,-,-,-
CN1CCN(c2ccccc2N)CC1,-,-,-,-,-
OCCN(CC#CC(O)(c1ccccc1)C1CCCC1)CCO (stereo unspecified),-,-,-,-,-
SMILES,DNA FID counter,NS3 helicase inh,VIM-2 inhibitor,UBC9 SUMO inh,IMP-1 inhibitor
CN1CCN(c2ccc(S(C)(=O)=O)cc2[N+](=O)[O-])CC1,-,-,-,-,-
Cc1cc(=O)oc2cc(OCC(=O)N3CCN(Cc4ccc5c(c4)OCO5)CC3)ccc12,-,-,9.7,-,-
O=P(O)(O)C#Cc1ccccc1,-,-,-,-,-
O=C(C[N+]12CCC(CC1)C(CO)C2)c1ccc(Br)cc1 (stereo unspecified),-,-,-,-,-
C[C@]12CC[C@@H]3c4ccc(O)c(O)c4CC[C@H]3[C@@H]1CC[C@@H]2O,-,-,-,-,14
COc1ccc(Cn2c(N)c(C(=O)NCc3ccco3)c3nc4ccccc4nc32)cc1OC,-,-,-,100,-
Cc1cc(OC(C)C(=O)NCc2cccnc2)c2c3c(c(=O)oc2c1)CCC3 (stereo unspecified),-,-,8.4,-,-
